In ChEMBL document CHEMBL1153925, “Synthesis, characterization and biological activity of ring-substituted 6-benzylamino-9-tetrahydropyran-2-yl and 9-tetrahydrofuran-2-ylpurine derivatives” (Bioorg Med Chem, 2009) one finds Activity data, which are given here for four molecules.

Activity calls are given as the source filed them. The rule behind the calls is not given here.

This experiment has as its system Nicotiana tabacum. Description: Cytokinin activity in tobacco callus assessed as stimulation of callus growth relative to 6-benzylaminopurine. The class given is functional, organism-based. The method, boiled down:
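Compounds dissolved in DMSO, diluted with water to 5 × 10^-2 M stock, then diluted in medium to 10^-8 to 10^-4 M. Final DMSO ≤0.2%; solvent control 0.2% DMSO. Readout was cytokinin-dependent tobacco callus growth. Activity is expressed relative to 10^-6 M BAP (=100%) at each compound's optimal concentration. Five replicates per concentration; whole test run at least twice.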
Take `COc1ccc(CNc2ncnc3c2ncn3C2CCCCO2)c(OC)c1` (centres undefined): the outcome was inactive.
As for `COc1ccc(CNc2ncnc3c2ncn3C2CCCCO2)c(OC)c1OC` (centres undefined), the result was inactive.
For `COc1cc(CNc2ncnc3c2ncn3C2CCCCO2)cc(OC)c1` (centres undefined), the outcome was inactive.
Under `COc1ccc(CNc2ncnc3c2ncn3C2CCCCO2)cc1OC` (centres undefined) stands “inactive”.
